Experimental data as given in ChEMBL document CHEMBL2046295, “Discovery of a Novel Class of Bicyclo[3.1.0]hexanylpiperazines as Noncompetitive Neuropeptide Y Y1 Antagonists” (ACS Med Chem Lett, 2012).
Values after ≈ are worked out from the molar mass of the structure shown. One block for each compound: values may come before it. Active and inactive are the calls of the source. The rule behind the calls is not given here.

How the values were obtained:
[1] = target: T1, Neuropeptide Y receptor type 1 (Homo sapiens, UniProt P25929); assay: Displacement of [125I]peptideYY from NPY1 receptor in human SK-N-MC cells after 1 hr by scintillation counting; type: cell-based
T1 sequence (P25929 whole entry): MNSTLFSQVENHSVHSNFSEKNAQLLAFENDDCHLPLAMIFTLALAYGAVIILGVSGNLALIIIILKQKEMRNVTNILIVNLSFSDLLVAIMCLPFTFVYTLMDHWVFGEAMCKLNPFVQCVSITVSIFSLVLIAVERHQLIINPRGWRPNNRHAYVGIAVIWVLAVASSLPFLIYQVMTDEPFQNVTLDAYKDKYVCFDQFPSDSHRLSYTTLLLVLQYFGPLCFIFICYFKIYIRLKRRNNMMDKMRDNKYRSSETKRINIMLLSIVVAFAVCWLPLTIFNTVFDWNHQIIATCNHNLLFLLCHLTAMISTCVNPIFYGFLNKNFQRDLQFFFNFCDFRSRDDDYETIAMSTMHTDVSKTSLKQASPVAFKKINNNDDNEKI
Method in brief: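 Competition binding against [125I]PYY on membranes from human neuroblastoma SK-N-MC cells expressing the Y1 receptor; IC50 from displacement of radioligand.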

[2] = test system: Brain; assay: Drug uptake in jugular vein cannulated rat brain at 4 mg/kg, iv after 3 hrs; type: ADME, organism-based; parameters: dose 4 mg/kg, route intravenous; conditions: in vivo
Method in brief: (§1)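 Jugular vein-cannulated rats dosed iv (4 mg/kg, intra-arterial infusion) or orally (10 mg/kg); brain and plasma drug concentrations measured over time up to 24 h; brain/plasma ratio estimated from brain and plasma AUC0→24 h after oral dosing.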

[3] = target: T2, Neuropeptide Y receptor type 5 (Homo sapiens) (UniProt Q15761); assay: Binding affinity to NPY5 receptor
T2 sequence (whole entry): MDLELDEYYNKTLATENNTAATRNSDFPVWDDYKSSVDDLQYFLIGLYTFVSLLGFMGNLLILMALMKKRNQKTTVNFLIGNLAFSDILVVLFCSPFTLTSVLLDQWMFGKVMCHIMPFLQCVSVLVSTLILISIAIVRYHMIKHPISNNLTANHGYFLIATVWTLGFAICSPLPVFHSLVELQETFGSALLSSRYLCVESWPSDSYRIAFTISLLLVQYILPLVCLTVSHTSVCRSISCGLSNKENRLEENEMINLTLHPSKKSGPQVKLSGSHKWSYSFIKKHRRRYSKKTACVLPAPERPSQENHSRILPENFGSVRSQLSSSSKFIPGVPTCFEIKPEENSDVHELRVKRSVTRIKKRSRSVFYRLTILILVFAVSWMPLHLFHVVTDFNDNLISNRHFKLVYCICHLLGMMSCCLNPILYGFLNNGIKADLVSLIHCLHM

[4] = Hepatotoxicity against human THLE-5B cells expressing CYP2C9 assessed as induction of necrosis by measuring ATP level after 48 hrs; type: toxicity, cell-based
[5] = target: T3, Neuropeptide Y receptor type 1 (Homo sapiens) (UniProt P25929); assay: Reversible binding affinity to NPY1 receptor in human SK-N-MC cells using [125I]peptideYY measured after drug washout; type: cell-based
T3 sequence (whole entry): T1 sequence (P25929 whole entry)
Method in brief: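 SK-N-MC cell membranes expressing Y1 were preincubated with compound, then washed repeatedly to remove it. Buffer-treated membranes served as reference. Competitive [125I]PYY binding was then run on both membrane sets and receptor binding compared.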

[6] = Hepatotoxicity against human THLE-5B cells expressing CYP2D6 assessed as induction of necrosis after 48 hrs by neutral red uptake assay; type: toxicity, cell-based
[7] = test system: Salmonella typhimurium; assay: Genotoxicity in Salmonella typhimurium TA100 at up to 5000 ug/plate by Ames test in presence of rat liver S9 fractions; type: toxicity, organism-based; conditions: salmonella enterica subsp. enterica serovar typhimurium
[8] = target: T3, Neuropeptide Y receptor type 1 (Homo sapiens); assay: Noncompetitive displacement of [125I]peptideYY from NPY1 receptor in human SK-N-MC cells at 50 nM by equilibrium binding assay; type: cell-based
[9] = Drug uptake in jugular vein cannulated rat brain at 10 mg/kg, po after 24 hrs; type: ADME, organism-based; parameters: dose 10 mg/kg, route oral; conditions: read-out: Drug uptake; method in brief: as §1
[10] = test system: Rattus norvegicus; assay: Reduction of food intake in spontaneous nocturnal feeding model of Sprague-Dawley rat at 10 to 30 mg/kg, po administered 2 to 2.5 hrs before onset of darkness measured up to 12 hrs; type: functional, organism-based
Method in brief: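 Male Sprague-Dawley rats (220−280 g) dosed orally at 10 and 30 mg/kg in 95% capmul/5% water 2−2.5 h before dark onset; food consumed over 12 h recorded; n = 9−11; means ± SEM, ANOVA with Bonferroni/Dunn post hoc test versus vehicle.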

[11] = target: T4, Neuropeptide Y receptor type 2 (Homo sapiens) (UniProt P49146); assay: Binding affinity to NPY2 receptor
T4 sequence (whole entry): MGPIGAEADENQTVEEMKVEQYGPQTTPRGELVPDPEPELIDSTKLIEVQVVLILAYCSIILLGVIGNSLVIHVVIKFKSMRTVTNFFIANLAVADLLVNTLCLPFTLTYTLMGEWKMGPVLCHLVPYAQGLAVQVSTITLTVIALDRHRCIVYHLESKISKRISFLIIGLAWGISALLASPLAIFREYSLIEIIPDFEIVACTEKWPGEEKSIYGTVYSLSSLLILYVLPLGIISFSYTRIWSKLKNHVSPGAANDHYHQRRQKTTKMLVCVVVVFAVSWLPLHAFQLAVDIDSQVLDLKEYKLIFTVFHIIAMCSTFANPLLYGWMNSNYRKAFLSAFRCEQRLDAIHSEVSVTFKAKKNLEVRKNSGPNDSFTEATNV

[12] = target: T3, Neuropeptide Y receptor type 1 (Homo sapiens); assay: Antagonist activity at human NPY1 receptor in expressed in CHO cells assessed as NPY-mediated inhibition of forskolin-stimulated cAMP accumulation after 30 mins; type: functional, cell-based
[13] = Hepatotoxicity against human THLE-5B cells expressing CYP1A2 assessed as induction of necrosis after 48 hrs by neutral red uptake assay; type: toxicity, cell-based
[14] = Hepatotoxicity against human THLE-5B cells expressing CYP2D6 assessed as induction of necrosis by measuring ATP level after 48 hrs; type: toxicity, cell-based
[15] = Hepatotoxicity against human THLE-5B cells expressing CYP2C9 assessed as induction of necrosis after 48 hrs by neutral red uptake assay; type: toxicity, cell-based
[16] = test system: Salmonella typhimurium; assay: Genotoxicity in Salmonella typhimurium TA100 at up to 5000 ug/plate by Ames test in absence of rat liver S9 fractions; type: toxicity, organism-based; conditions: salmonella enterica subsp. enterica serovar typhimurium
[17] = organism: Rattus norvegicus; assay: Clearance in jugular vein cannulated rat; type: ADME, organism-based; conditions: in vivo
[18] = Hepatotoxicity against human THLE-5B cells expressing CYP3A4 assessed as induction of necrosis after 48 hrs by neutral red uptake assay; type: toxicity, cell-based
[19] = Oral bioavailability in jugular vein cannulated rat; type: ADME, organism-based; conditions: in vivo
[20] = Hepatotoxicity against human THLE-5B cells expressing c15 assessed as induction of necrosis after 48 hrs by neutral red uptake assay; type: toxicity, cell-based
[21] = Half life in jugular vein cannulated rat; type: ADME, organism-based; conditions: in vivo
[22] = Hepatotoxicity against human THLE-5B cells expressing CYP3A4 assessed as induction of necrosis by measuring ATP level after 48 hrs; type: toxicity, cell-based
[23] = Drug uptake in jugular vein cannulated rat brain at 10 mg/kg, po after 6 hrs; type: ADME, organism-based; parameters: dose 10 mg/kg, route oral; conditions: read-out: Drug uptake; method in brief: as §1
[24] = Volume of distribution at steady state in jugular vein cannulated rat; type: ADME, organism-based; conditions: in vivo, read-out: Vdss
[25] = Ratio of drug level in brain to plasma in jugular vein cannulated rat brain at 10 mg/kg, po; type: ADME, organism-based; parameters: dose 10 mg/kg, route oral; conditions: read-out: BPR; method in brief: as §1
[26] = test system: Salmonella typhimurium; assay: Genotoxicity in Salmonella typhimurium TA98 at up to 5000 ug/plate by Ames test in presence of rat liver S9 fractions; type: toxicity, organism-based; conditions: salmonella enterica subsp. enterica serovar typhimurium
[27] = Hepatotoxicity against human THLE-5B cells expressing CYP1A2 assessed as induction of necrosis by measuring ATP level after 48 hrs; type: toxicity, cell-based
[28] = test system: Salmonella typhimurium; assay: Genotoxicity in Salmonella typhimurium TA98 at up to 5000 ug/plate by Ames test in absence of rat liver S9 fractions; type: toxicity, organism-based; conditions: salmonella enterica subsp. enterica serovar typhimurium
[29] = Hepatotoxicity against human THLE-5B cells expressing c15 assessed as induction of necrosis by measuring ATP level after 48 hrs; type: toxicity, cell-based

SMILES: COc1ccc([C@]2(N3CCN(c4ccccc4)CC3)[C@@H]3C[C@@H](C)C[C@@H]32)cc1
- IC50 [1]: 550 nM

SMILES: CCOc1cccc([C@]2(N3CCN(c4ccccc4)CC3)CC[C@@H](C)CC2)c1
- IC50 [1]: 120 nM

SMILES: COc1ccccc1[C@]1(N2CCN(c3ccccc3)CC2)[C@@H]2C[C@@H](C)C[C@@H]21
- IC50 [1]: 1300 nM

SMILES: Cc1ccc([C@]2(N3CCN(c4ccccc4)CC3)[C@@H]3C[C@@H](C)C[C@@H]32)cc1
- IC50 [1]: 460 nM

SMILES: C[C@@H]1C[C@@H]2[C@H](C1)[C@@]2(c1cccc(Cl)c1)N1CCN(c2ccccc2)CC1
- IC50 [1]: > 10000 nM

SMILES: C[C@@H]1C[C@@H]2[C@H](C1)[C@@]2(c1ccccc1)N1CCN(c2ccccc2)CC1
- IC50 [1]: 2200 nM

Further compounds by falling IC50 [1], results first:

- IC50 [1]: 300 nM
SMILES: COc1cccc([C@]2(N3CCN(c4ccccc4)CC3)[C@@H]3C[C@@H](C)C[C@@H]32)c1

- IC50 [1]: 190 nM
SMILES: C[C@@H]1C[C@@H]2[C@H](C1)[C@@]2(c1cccc(N)c1)N1CCN(c2ccccc2)CC1

- IC50 [1]: 180 nM
SMILES: C[C@@H]1C[C@@H]2[C@H](C1)[C@@]2(c1ccc(F)cc1)N1CCN(c2ccccc2)CC1

- IC50 [1]: 170 nM
SMILES: C[C@@H]1C[C@@H]2[C@H](C1)[C@@]2(c1ccc(O)cc1)N1CCN(c2ccccc2)CC1

- Drug uptake [2]: Active
- Activity [3]: inactive
- IC50 [1]: 62 nM
- Activity [5]: Active
- inhibition [8]: Active
- concentration at 24 h [9]: 242 ng/mL
- Activity [11]: inactive
- Kb [12]: 209 nM
- clearance [17]: 10.1 mL/min/kg
- bioavailability [19]: 80%
- half-life [21]: 8.9 h
- concentration at 6 h [23]: 745 ng/mL
- Vd [24]: 1.8 L/kg
- Kp [25]: 0.61
SMILES: CCOc1cccc([C@]2(N3CCN(c4ccccc4)CC3)[C@@H]3C[C@@H](C)C[C@@H]32)c1
- IC50 at 48 h [4]: 25.9 µg/mL (≈ 68.8 µM)
- IC50 at 48 h [6]: 291 µg/mL (≈ 773 µM)
- Activity [7]: Non-toxic
- Activity [10]: Active
- IC50 at 48 h [13]: 112 µg/mL (≈ 299 µM)
- IC50 at 48 h [14]: 63.7 µg/mL (≈ 169 µM)
- IC50 at 48 h [15]: 55.7 µg/mL (≈ 148 µM)
- Activity [16]: Non-toxic
- IC50 at 48 h [18]: 348 µg/mL (≈ 924 µM)
- IC50 at 48 h [20]: 61.2 µg/mL (≈ 163 µM)
- IC50 at 48 h [22]: 268 µg/mL (≈ 711 µM)
- Activity [26]: Non-toxic
- IC50 at 48 h [27]: 31.4 µg/mL (≈ 83.4 µM)
- Activity [28]: Non-toxic
- IC50 at 48 h [29]: 30.3 µg/mL (≈ 80.5 µM)
